{"data": "Measurements pooled from the literature", "cell line": "LNCaP", "effect on": "cell growth or viability", "note": "Compare with care: the assays were run in different laboratories."}
{"SMILES": "COc1ccc2c(N(C)c3ccc(/C(C)=N/OCCN)cc3)c3c(Cl)coc3nc2c1", "test": "trypan blue", "setting": "72 h", "measurement": "IC50", "value": "0.235 µM"}
{"SMILES": "C[C@]12CC[C@H](O)CC1=CC[C@@H]1[C@@H]2CC[C@]2(C)C(n3cnc4ccccc43)=CC[C@@H]12", "test": "XTT", "setting": "7 days", "measurement": "IC50", "value": "2.6 µM"}
{"SMILES": "C[C@]12CC[C@H](O)CC1=CC[C@@H]1[C@@H]2CC[C@]2(C)C(c3cccnc3)=CC[C@@H]12", "test": "MTT", "measurement": "GI50", "value": "11.2 µM"}
{"SMILES": "O=C(O)C(c1c[nH]c2ccccc12)c1c[nH]c2ccccc12", "test": "MTT", "setting": "100 µM, 48 h", "measurement": "inhibition", "value": "34%"}
{"SMILES": "COC1=CC(=O)N(C(=O)[C@@H](CCC(Cl)(Cl)Cl)NC(=O)C(C)(C)C)[C@@H]1CCC(Cl)Cl", "test": "resazurin", "setting": "96 h", "measurement": "IC50", "value": "6.9 µM"}
{"SMILES": "CC(C)C[C@H](NC(=O)[C@H](Cc1ccccc1)NC(=O)c1cnccn1)B(O)O", "test": "ATP luminescence", "measurement": "IC50", "value": "0.019 µM"}
{"SMILES": "CNC(=O)c1ccc(N2C(=S)N(c3ccc(C#N)c(C(F)(F)F)c3)C(=O)C2(C)C)cc1F", "test": "MTT", "measurement": "GI50", "value": "13.7 µM"}
{"SMILES": "Cn1cc(C(c2ccc(C(=O)O)cc2)c2cn(C)c3ccccc23)c2ccccc21", "test": "MTT", "setting": "48 h", "measurement": "IC50", "value": "36 µM"}
{"SMILES": "CC(O)(CS(=O)(=O)c1ccc(F)cc1)C(=O)Nc1ccc(C#N)c(C(F)(F)F)c1 (stereo not shown)", "test": "XTT", "setting": "7 days", "measurement": "IC50", "value": "4.6 µM"}
{"SMILES": "COc1cc(C(=O)c2csc(-c3ccccc3)n2)cc(OC)c1OC", "test": "SRB", "setting": "96 h", "measurement": "IC50", "value": "0.028 µM"}
{"SMILES": "O=C(CCCCCCC(=O)Nc1ccc(CCF)cc1)NO", "test": "MTT", "setting": "72 h", "measurement": "GI50", "value": "4.8 µM"}
{"SMILES": "O=C(O)/C=C/c1cccc(C(c2c[nH]c3ccccc23)c2c[nH]c3ccccc23)c1", "test": "MTT", "setting": "48 h", "measurement": "IC50", "value": "43 µM"}
{"SMILES": "O=C(CCCCCCC(=O)Nc1ccccc1)NO", "test": "MTT", "setting": "72 h", "measurement": "GI50", "value": "5.2 µM"}
{"SMILES": "FC(F)(F)c1ccc(C(c2c[nH]c3ccccc23)c2c[nH]c3ccccc23)cc1", "test": "MTT", "setting": "20 µM, 48 h", "measurement": "inhibition", "value": "97%"}
{"SMILES": "CC(=O)O[C@@]12CO[C@@H]1C[C@H](O)[C@@]1(C)C(=O)[C@H](O)C3=C(C)[C@@H](OC(=O)[C@H](O)[C@@H](NC(=O)OC(C)(C)C)c4ccccc4)C[C@@](O)([C@@H](OC(=O)c4ccccc4)[C@H]21)C3(C)C", "test": "trypan blue", "measurement": "IC50", "value": "0.001 µM"}
{"SMILES": "COc1cc(Nc2nccc(-c3cnn4nc(OC)ccc34)n2)cc(C(F)(F)F)c1", "test": "ATP luminescence", "measurement": "IC50", "value": "0.47 µM"}
